Shown are actives, neighbours in structure and some others; about 2.7% of the full set was active somewhere.
OX1R antag-1 = antagonists of human orexin 1 receptor (OX1R); OX1R-expressing cells, FRET antagonist read-out; inhibition, % at 6.6 µM; 1.8% of 330,000 active; AID 485270, 2010; in the data active = inhibition mostly above about 38%, no sharp cut-off; inactive = mostly below about 40%;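 also: 0% = agonist challenge alone and 100% = reference antagonist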
OX1R antag-2 = OX1R (HCRTR1) antagonists, primary screen, fluorescence, CHO/OX1R cells, Fluo-8 calcium, orexin A. Orexin/Hypocretin receptor type 1 (Homo sapiens), O43613. Fluo-8 calcium fluorescence. inhibition, % at 5 µM. 0.43% of 330,000 active. AID 434989, 2010;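 active = inhibition above its plate's threshold, mean inhibition of all tested compounds on the plate plus 3 SD, cut at about 37% in these data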;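 also: 0% = orexin A challenge wells and 100% = SB-334867-A antagonist wells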
CHO parental Ca = ATP-evoked calcium signal inhibitors, parental CHO, primary screen, counter-screen for OX1R antagonist project, cell-based, fluorescence, Fluo-8 calcium dye; 0.63% of 330,000 active; inhibition, % at 5.6 µM; parental CHO-K1, ATP-induced calcium, Fluo-8 fluorescence;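 active = inhibition above that plate's mean sample inhibition plus 3 SD, cut at about 26% in these data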;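 also: 0% = ATP-challenged DMSO wells and 100% = DMSO wells without ATP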
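Material: parental CHO cells / Compound: single nominal dose of 5.6 µM per compound / Signal: Fluo-8 fluorescence / Replicates: singlicate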
OXTR potentiate = human OXTR potentiators, primary screen, fluorescence, CHO-OTR cells, Fluo-8 calcium; Fluo-8 calcium fluorescence, potentiator mode; 0% = oxytocin EC15, 100% = EC100; activation, % at 3 µM; 0.061% of 320,000 active;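 active = activation above that plate's cutoff, the mean activation of tested compounds plus 3 SD, cut at about 6.6% in these data, passing the limit was not always enough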;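 also: 100% uses oxytocin at 75 nM as the full agonist control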
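System: human OTR in CHO cells / Also added: sub-maximal oxytocin, roughly EC15 / Control set: EC15 oxytocin low, 75 nM oxytocin high / Schedule: 6 min compound pre-incubation at room temperature, 100 s kinetic read / Compound: single-point 3.0 µM / Replication: singlicate / Technique: Fluo-8 calcium dye fluorescence / Read-out basis: % activation of max/min ratio relative to oxytocin controls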
OXTR ag = human OXTR agonists, primary screen, fluorescence, CHO-OTR cells, Fluo-8 calcium; Oxytocin receptor (Homo sapiens), P30559; Fluo-8 calcium fluorescence; normalized: DMSO 0%, oxytocin 100%; activation, % at 3 µM; 0.32% of 320,000 active;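 active = activation above the mean of all tested compounds plus 3 SD, cutoff set per screening run, cut at about 20% in these data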;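 also: peak over basal fluorescence ratio from a 100 s FLIPR kinetic read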
V1R ag counter = agonists of human V1a receptor, primary screen, counter-screen for OXTR agonist project, fluorescence, CHO-V1R cells; Vasopressin V1a receptor (Homo sapiens), P37288; Fluo-8 calcium fluorescence, agonist mode; 0% DMSO, 100% 3 nM vasopressin; activation, % at 3 µM; 0.25% of 320,000 active;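 active = activation above the mean activation of all tested compounds plus 3 SD, per screening run, cut at about 20% in these data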;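 also: signal is peak over basal fluorescence ratio across a 100 second FLIPR read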
Target sequence (P37288 whole entry, looked up): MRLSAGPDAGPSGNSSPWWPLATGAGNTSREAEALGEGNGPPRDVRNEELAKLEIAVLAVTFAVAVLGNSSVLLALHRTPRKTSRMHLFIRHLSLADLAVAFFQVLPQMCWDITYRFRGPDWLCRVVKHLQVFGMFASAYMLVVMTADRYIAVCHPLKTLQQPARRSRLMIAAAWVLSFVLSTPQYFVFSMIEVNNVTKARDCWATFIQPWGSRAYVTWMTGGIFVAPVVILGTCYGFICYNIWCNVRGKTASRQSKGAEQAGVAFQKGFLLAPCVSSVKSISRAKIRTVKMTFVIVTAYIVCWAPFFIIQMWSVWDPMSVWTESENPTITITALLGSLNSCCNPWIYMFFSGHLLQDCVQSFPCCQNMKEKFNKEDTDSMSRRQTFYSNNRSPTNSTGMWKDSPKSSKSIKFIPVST
* hit, by the source's call.

Results for O=C(CCCN1C(=O)c2ccccc2C1=O)NCCN1C(=O)S/C(=C\c2cccs2)C1=O ?
OX1R antag-1: 66*; OX1R antag-2: -20; CHO parental Ca: -28; OXTR potentiate: -10; OXTR ag: 4; V1R ag counter: 7

Results for O=C(N/N=C/c1ccc([N+](=O)[O-])o1)c1ccc(NS(=O)(=O)c2cccs2)cc1 ?
OX1R antag-1: 45*; OX1R antag-2: 13; CHO parental Ca: -11; OXTR potentiate: -2; OXTR ag: 0; V1R ag counter: 0

What do the screens show for `O=C(Nc1ccc(Cl)c(Cl)c1)O/N=C/c1ccncc1`?
OX1R antag-1: 45; OX1R antag-2: 27; CHO parental Ca: 31*; OXTR potentiate: -9; OXTR ag: 13; V1R ag counter: 11

What do the screens show for `COc1cccc(NC(=O)C2CCCN(S(=O)(=O)c3cccc4nsnc34)C2)c1` (centres undefined)?
OX1R antag-1: 85*; OX1R antag-2: 23; CHO parental Ca: -14; OXTR potentiate: -10; OXTR ag: 3; V1R ag counter: 3

Results for O=C(Nc1cccc(Cl)c1Cl)c1snnc1-c1ccccc1 ?
OX1R antag-1: 33; OX1R antag-2: -23; CHO parental Ca: -31; OXTR potentiate: -14; OXTR ag: -2; V1R ag counter: -1

How did CCOC(=O)COc1cc([N+](=O)[O-])cc2cccnc12 do in these assays?
OX1R antag-1: 42*; OX1R antag-2: 2; CHO parental Ca: -6; OXTR potentiate: -4; OXTR ag: 0; V1R ag counter: 1

How did Cc1cc(NC(=O)C(C)SCC(=O)OCc2ccc([N+](=O)[O-])cc2)no1 (centres undefined) do in these assays?
OX1R antag-1: 20; OX1R antag-2: -13; CHO parental Ca: -6; OXTR potentiate: 1; OXTR ag: -2; V1R ag counter: -1

How did COC(=O)CS(=O)(=O)c1ccc(C)cc1 do in these assays?
OX1R antag-1: 1; OX1R antag-2: -3; CHO parental Ca: -18; OXTR potentiate: -9; OXTR ag: 0; V1R ag counter: 0

How did COc1ccc(NC(=O)C2CCCN(S(=O)(=O)c3cccs3)C2)cc1OC (centres undefined) do in these assays?
OX1R antag-1: 13; OX1R antag-2: -21; CHO parental Ca: 3; OXTR potentiate: -2; OXTR ag: 0; V1R ag counter: 2

What do the screens show for `Cc1nn(-c2ccccc2)c(Cl)c1/C=N/NC(=O)c1ccco1`?
OX1R antag-1: 45*; OX1R antag-2: -10; CHO parental Ca: -4; OXTR potentiate: -10; OXTR ag: -1; V1R ag counter: 0

What do the screens show for `COc1ccc(-c2oc3c(OC)c(OC)c(OC)c(O)c3c(=O)c2OC)cc1OC`?
OX1R antag-1: 15; OX1R antag-2: -25; CHO parental Ca: -20; OXTR potentiate: 3; OXTR ag: -2; V1R ag counter: -2

What do the screens show for `CCc1cc2c(COC(=O)c3cccc(NS(C)(=O)=O)c3)cc(=O)oc2cc1O`?
OX1R antag-1: 30; OX1R antag-2: 0; CHO parental Ca: -19; OXTR potentiate: -12; OXTR ag: 2; V1R ag counter: 3

How did Cc1noc(C)c1CSc1nc2ccccc2nc1NS(=O)(=O)c1ccc(Cl)cc1 do in these assays?
OX1R antag-1: 61*; OX1R antag-2: -9; CHO parental Ca: -8; OXTR potentiate: -6; OXTR ag: 7; V1R ag counter: 9

Results for CCCCOc1cc(NCc2ccccc2)c2ncn(C(C)C)c2c1 ?
OX1R antag-1: 24; OX1R antag-2: -91; CHO parental Ca: -50; OXTR potentiate: 6; OXTR ag: 2; V1R ag counter: 9

Results for CC(=O)Nc1ccc(NC(=O)C(C)OC(=O)c2cc(S(=O)(=O)N3CCOCC3)ccc2Cl)cc1 (centres undefined) ?
OX1R antag-1: 7; OX1R antag-2: -6; CHO parental Ca: -16; OXTR potentiate: -5; OXTR ag: 0; V1R ag counter: 1

Results for O=C(c1ccc(NS(=O)(=O)c2cccc([N+](=O)[O-])c2)cc1)N1CCCCCC1 ?
OX1R antag-1: 24; OX1R antag-2: -22; CHO parental Ca: -10; OXTR potentiate: -8; OXTR ag: 2; V1R ag counter: 3

Results for O=C(Nc1ccc(Cl)c(Cl)c1)Oc1ccc(NC(=O)c2ccco2)cc1 ?
OX1R antag-1: 32; OX1R antag-2: 38; CHO parental Ca: 42*; OXTR potentiate: -20; OXTR ag: 10; V1R ag counter: 10

Results for COc1ncc(-c2ccc3c(c2)S(=O)(=O)c2cccc(C(=O)O)c2C3=O)cn1 ?
OX1R antag-1: 38*; OX1R antag-2: -1; CHO parental Ca: 7; OXTR potentiate: -4; OXTR ag: 1; V1R ag counter: -1

What do the screens show for `CCC(=O)OCC(=O)c1c(N)n(Cc2ccccc2)c(=O)n(C)c1=O`?
OX1R antag-1: 26; OX1R antag-2: -18; CHO parental Ca: -7; OXTR potentiate: -4; OXTR ag: 0; V1R ag counter: 1

How did CCCCCCCC[n+]1cccc(C(=O)N(CC)CC)c1 do in these assays?
OX1R antag-1: 7; OX1R antag-2: 9; CHO parental Ca: -4; OXTR potentiate: -2; OXTR ag: 0; V1R ag counter: 1

Results for O=C(/C=C/c1ccc2c(c1)OCO2)N1CCN(c2n[nH]c(=O)[nH]c2=O)CC1 ?
OX1R antag-1: 18; OX1R antag-2: -4; CHO parental Ca: 13; OXTR potentiate: -6; OXTR ag: -1; V1R ag counter: 0

Results for O=c1c2ccccc2sn1-c1ccccc1 ?
OX1R antag-1: 46; OX1R antag-2: 20; CHO parental Ca: 48*; OXTR potentiate: -16; OXTR ag: 5; V1R ag counter: 6

How did O=C(O)c1cc([N+](=O)[O-])ccc1C(=O)Nc1cccc([N+](=O)[O-])c1 do in these assays?
OX1R antag-1: 21; OX1R antag-2: -4; CHO parental Ca: -2; OXTR potentiate: 6; OXTR ag: 0; V1R ag counter: 0

Results for COCc1cc(=O)n2[nH]c(-c3cccs3)cc2n1 ?
OX1R antag-1: -1; OX1R antag-2: -4; CHO parental Ca: -2; OXTR potentiate: -2; OXTR ag: -1; V1R ag counter: 0
